Results: ChEMBL document CHEMBL1127440, “Structure-affinity relationship studies on 5-HT1A receptor ligands. 2. Heterobicyclic phenylpiperazines with N4-aralkyl substituents” (J Med Chem, 1994)
pKi: −log10 of the molar value.

target: T1, 5-hydroxytryptamine receptor 1A (Rattus norvegicus, UniProt P19327); experiment: Binding affinity to displace [3H]2-(di-N-propylamino)-8-hydroxy-tetralin from 5-hydroxytryptamine 1A (5-HT1A) receptor in rat frontal cortex homogenates; format: tissue-based
T1 sequence (P19327 whole entry): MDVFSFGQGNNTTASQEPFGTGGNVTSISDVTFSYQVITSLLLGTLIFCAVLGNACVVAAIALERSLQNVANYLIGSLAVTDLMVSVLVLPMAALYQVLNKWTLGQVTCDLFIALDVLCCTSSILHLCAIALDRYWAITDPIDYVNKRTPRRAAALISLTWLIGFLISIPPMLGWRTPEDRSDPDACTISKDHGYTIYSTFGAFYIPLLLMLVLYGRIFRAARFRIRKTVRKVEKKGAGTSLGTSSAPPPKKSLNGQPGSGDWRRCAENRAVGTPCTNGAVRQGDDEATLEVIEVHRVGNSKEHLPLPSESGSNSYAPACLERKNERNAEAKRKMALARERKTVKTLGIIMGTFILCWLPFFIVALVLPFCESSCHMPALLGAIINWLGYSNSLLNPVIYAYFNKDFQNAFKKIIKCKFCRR
Method in brief: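 Rat frontal cortex homogenate; [3H]-8-OH-DPAT displaced from specific 5-HT1A sites. Each compound was tested at four to six concentrations in triplicate per assay. Three to six independent assays were run per compound. Ki ± SEM (nM) reported.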

Compared with `O=C(NCCN1CCN(c2cccc3c2OCCO3)CC1)C1CCCCC1`, `O=C(NCCN1CCN(c2cccc3ccoc23)CC1)C1CCCCC1` is 0.34 log units higher in pKi: 9.36 for the first, 9.70 for the second.

Going from `c1ccc(CCN2CCN(c3cccc4ccoc34)CC2)cc1` to `c1ccc(CN2CCN(c3cccc4ccoc34)CC2)cc1`, the pKi falls from 9.43 to 7.66 (1.77 log units).

First: O=C(CCCN1CCN(c2cccc3ccoc23)CC1)c1ccc(F)cc1
Second: O=C(NCCN1CCN(c2cccc3ccoc23)CC1)c1ccc(F)cc1
The pKi of the first is 0.82 log units lower: 9.00 for the first, 9.82 for the second. The second binds more tightly here.

Going from `c1ccc(CN2CCN(c3cccc4c3OCCO4)CC2)cc1` to `c1ccc(CCN2CCN(c3cccc4c3OCCO4)CC2)cc1`, the pKi rises from 7.55 to 9.33 (1.78 log units). The second binds more tightly here.

Going from `c1ccc(OCCCN2CCN(c3cccc4ccoc34)CC2)cc1` to `c1ccc(OCCN2CCN(c3cccc4ccoc34)CC2)cc1`, the pKi rises from 9.07 to 9.34 (0.27 log units).

`c1ccc2c(c1)OCC(CN1CCN(c3cccc4ccoc34)CC1)O2` (stereo not drawn) and `c1ccc2c(c1)OCC(CN1CCN(c3cccc4c3OCCO4)CC1)O2` (stereo not drawn) are within 0.2 log units of each other in pKi: 8.24 for the first, 8.40 for the second.

`c1ccc(OCCN2CCN(c3cccc4c3OCCO4)CC2)cc1` and `c1ccc(OCCCN2CCN(c3cccc4c3OCCO4)CC2)cc1` are within 0.2 log units of each other in pKi: 9.14 for the first, 9.02 for the second.

First: O=C(CCCN1CCN(c2cccc3c2OCCO3)CC1)c1ccc(F)cc1
Second: O=C(NCCN1CCN(c2cccc3c2OCCO3)CC1)c1ccc(F)cc1
The pKi of the first is 0.67 log units lower: 8.85 for the first, 9.52 for the second.

First: c1ccc(CCCCN2CCN(c3cccc4c3OCCO4)CC2)cc1
Second: O=C(CCCN1CCN(c2cccc3c2OCCO3)CC1)c1ccccc1
The pKi of the first is 0.32 log units higher: 9.49 for the first, 9.17 for the second. The first binds more tightly here.
